Experimental data: publication PMC6690763 (Bioorganic & medicinal chemistry letters, 2019)

Legend:
plasma stability, mouse = type: in vitro ADME
plasma stability, human = type: in vitro ADME
[1] = system: latent EBV in MutuI cells; experiment: EBV lytic reactivation, MutuI cell based assay; set-up: species or system Epstein-Barr virus; conditions: for potency in EBV reactivation relative to 12: analogs of 12
[2] = solubility on formulation; type: physicochemical; conditions: for solubility when formulated: 10% DMSO/ 10% solutol/ 80% PBS formulation mixture; for water solubility (ease of formulation): PEG moiety instead of methoxy in the B ring
[3] = system: latent EBV in SNU719 gastric carcinoma tumors; experiment: SNU719 gastric carcinoma xenograft, BZLF1 immunoblot of tumors; type: in vivo; conditions: NSG mice, 30 mg/kg i.p. once per day, 4 days
Procedure, shortened: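 SNU719 gastric carcinoma cells (1×10^7) injected subcutaneously into left and right flanks of NSG mice (both sexes, 8-10 weeks old). From 28 days post-injection, test compound given i.p. at 30 mg/kg once daily; controls were vehicle (5% DMSO/5% Solutol) and PBS. Tumors collected after 4 days of treatment and homogenized. Immunoblot for lytic BZLF1 (Z), with β-actin as loading control.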

latent EBV = experiment: cell based reactivation, Western blot analysis; set-up: species or system Epstein-Barr virus; conditions: compared with methoxy substituted counterparts; data not shown
[4] = liver microsomal stability, mouse; type: in vitro ADME; conditions: microsomes
[5] = liver microsomal stability, human; type: in vitro ADME; conditions: microsomes
EBV-positive cells = conditions: combination with Ganciclovir; cited from earlier work
[6] = system: latent EBV in MutuI cells; conditions: typical; cited from earlier work

Question: With `COc1ccc(C2c3[nH]c4ccc(Cl)cc4c3CCN2C(=O)c2cccc(OC)c2)cc1` (stereo not drawn) [Compound 12] as the compound, how does the “Plasma Stability Mouse” value (plasma stability, mouse) read?
Answer: >6 h

Question: And the “Plasma Stability Human” value (plasma stability, human)?
Answer: >6 h

Question: What does the source list for `COc1ccc(C2c3[nH]c4ccc(Cl)cc4c3CCN2C(=O)c2cccc(CN3CCOCC3)c2)cc1` (stereo not drawn) [Compound 18]?
Answer: potency in EBV reactivation relative to 12 [1]: maintained potency; solubility when formulated [2]: more soluble

Question: Which “potency in EBV reactivation relative to 12” value [1] does the source give for `O=C(c1cccc(CN2CCOCC2)c1)N1CCc2c([nH]c3ccc(Cl)cc23)C1c1ccc(Cl)cc1` (stereo not drawn) [Compound 19] here?
Answer: maintained potency

Question: What about the solubility when formulated [2] of the same compound?
Answer: more soluble

Question: Which “potency in EBV reactivation relative to 12” value [1] does the source give for `COc1cccc(C(=O)N2CCc3c([nH]c4ccc(Cl)cc34)C2c2ccc(O)cc2)c1` (stereo not drawn) [Compound 20] here?
Answer: maintained potency

Question: What about the solubility when formulated [2] of the same compound?
Answer: more soluble

Question: What about the “EBV reactivation in tumors (presence of lytic protein BZLF1)” value [3] of the same compound?
Answer: modestly reactivates EBV

Question: With `COCCOCCOCCOc1ccc(C2c3[nH]c4ccc(Cl)cc4c3CCN2C(=O)Nc2ccccc2C(=O)OC)cc1` (stereo not drawn) [Compound 21] as the compound, how does the “water solubility (ease of formulation)” value [2] read?
Answer: significantly improved water solubility

Question: What about the “activity by Western blot analysis” value (latent EBV) of the same compound?
Answer: comparable activity to their methoxy substituted counterparts

Question: Which results are given for `COCCOCCOCCOc1ccc(C2c3[nH]c4ccc(Cl)cc4c3CCN2C(=O)Nc2ccccc2Cl)cc1` (stereo not drawn) [Compound 22]?
Answer: water solubility (ease of formulation) [2]: significantly improved water solubility; activity by Western blot analysis (latent EBV): comparable activity to their methoxy substituted counterparts

Question: With `COC(=O)c1ccccc1NC(=O)N1CCc2c([nH]c3ccc(Cl)cc23)C1c1ccc(OC)cc1` (stereo not drawn) [Compound C60] as the compound, how does the EC50 ([1]; human gammaherpesvirus 4, MUTU-I, read-out: potency in cells) read?
Answer: 150 to 200 nM

Question: And the “Plasma Stability Mouse” value (plasma stability, mouse)?
Answer: >6 h

Question: And the “Plasma Stability Human” value (plasma stability, human)?
Answer: >6 h

Question: And the “Liver Microsomal Stability Mouse CLint” value [4]?
Answer: < 0.5

Question: What about the “Liver Microsomal Stability Human CLint” value [5] of the same compound?
Answer: 0.93

Question: And the “synergy with GCV in killing EBV-positive cells” value (EBV-positive cells)?
Answer: functions synergistically with Ganciclovir (GCV) to selectively kill EBV-positive cells

Question: For `CCCC(=O)[O-].[Na+]` [NaB, sodium butyrate], which “concentration required to trigger the latent to lytic switch” value [6] is on record?
Answer: millimolar concentrations

Question: Which “concentration required to trigger the latent to lytic switch” value [6] does the source give for `CCCCCCCCCCCCCC(=O)O[C@@H]1[C@@H](C)[C@@]2(O)[C@@H](C=C(CO)C[C@]3(O)C(=O)C(C)=C[C@@H]23)[C@@H]2C(C)(C)[C@]12OC(C)=O` [TPA, 12-O-tetradecanoylphorbol-13-acetate] here?
Answer: millimolar concentrations
